The source of these data is ChEMBL document CHEMBL4354840, “Discovery of a Small Side Cavity in Sphingosine Kinase 2 that Enhances Inhibitor Potency and Selectivity” (J Med Chem, 2020).

SMILES strings stand for the structures. pKi: −log10 of the molar value. Activity calls are given as the source filed them. The calls are words filed in the database; no cut-off is given here.

The target in series [1] is T1, Sphingosine kinase 2 (Homo sapiens) (UniProt Q9NRA0).
T1 sequence (whole entry): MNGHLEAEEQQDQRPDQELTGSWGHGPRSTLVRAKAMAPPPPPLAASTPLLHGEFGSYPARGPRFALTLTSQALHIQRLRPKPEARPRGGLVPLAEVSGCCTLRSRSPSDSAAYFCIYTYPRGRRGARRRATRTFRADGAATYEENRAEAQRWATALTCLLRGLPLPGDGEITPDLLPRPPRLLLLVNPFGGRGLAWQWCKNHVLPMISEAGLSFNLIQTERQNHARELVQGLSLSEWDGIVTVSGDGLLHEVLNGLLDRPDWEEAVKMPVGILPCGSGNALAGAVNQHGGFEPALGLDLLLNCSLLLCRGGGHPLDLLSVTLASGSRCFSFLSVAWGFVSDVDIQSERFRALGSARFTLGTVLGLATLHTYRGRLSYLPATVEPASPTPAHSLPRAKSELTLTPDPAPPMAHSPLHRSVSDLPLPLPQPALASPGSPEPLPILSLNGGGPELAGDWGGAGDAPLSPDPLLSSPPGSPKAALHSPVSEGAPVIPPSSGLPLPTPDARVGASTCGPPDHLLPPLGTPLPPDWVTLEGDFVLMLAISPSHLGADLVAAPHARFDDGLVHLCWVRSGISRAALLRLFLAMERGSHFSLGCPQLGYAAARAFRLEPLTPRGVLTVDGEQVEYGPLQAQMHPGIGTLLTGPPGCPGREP
The series can be described thus: Inhibition of recombinant human SphK2 transfected in HEK293T cells at 0.3 uM using D-erythro-sphingosine as substrate incubated for 20 mins in presence of [gamma32P]-ATP by liquid scintillation counting method relative to control. Type of series: cell-based. The procedure, abridged: (§1)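 Human SphK2 recombinant protein isolated from cell lysate. Reaction contained 10 μM sphingosine and 250 μM γ-[32P]ATP, with or without inhibitor. Product was read by scintillation counting. Activity is expressed as % of the no-inhibitor control. Compounds were tested at 1.0 and 0.3 μM in triplicate.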

Series [2] concerns the target T1, Sphingosine kinase 2 (Homo sapiens). The series can be described thus: Inhibition of recombinant human SphK2 transfected in HEK293T cells at 1 uM using D-erythro-sphingosine as substrate incubated for 20 mins in presence of [gamma32P]-ATP by liquid scintillation counting method relative to control. The procedure, abridged: as §1
For series [3], the target named is T2, Sphingosine kinase 2 (Homo sapiens, UniProt Q9NRA0).
T2 sequence (Q9NRA0 whole entry): T1 sequence (whole entry)
The series can be described thus: Inhibition of recombinant human SphK2 expressed in baculovirus infected Sf9 cells assessed as decrease in [33P]S1P production using varying level of D-erythro-sphingosine as substrate in presence of [gamma33P]-ATP by scintillation proximity assay.

The next series has as its system Saccharomyces cerevisiae. In words: Toxicity against Saccharomyces cerevisiae KYA1 assessed as cell death at >3 uM incubated for 24 to 48 hrs. Type of series: organism-based. As to conditions: in vivo.
Series [4] has as its system Mus musculus. In words: In vivo inhibition of SphK2 in C57BL/6 mouse assessed as Cmax required for two-fold increase in sphingosine-1-phosphate level in blood at 10 mg/kg, ip administered as single dose measured after 4 hrs by LC-MS/MS analysis. Type of series: functional, organism-based. Also on record: dose 10 mg/kg. The procedure, abridged:
(§2)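 Male C57BL/6 mice, 8–10 weeks old, received a single i.p. dose of vehicle or 10 mg/kg inhibitor in 2% hydroxypropyl-β-cyclodextrin. Retro-orbital whole blood was taken at 0.5, 1, 2, 4, 6 and 8 h. 10 μL of blood was analysed by LC/MS for S1P and compound. Groups were compared to vehicle by unpaired t-test.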

In series [5] the test system is Mus musculus. In words: In vivo inhibition of SphK2 in C57BL/6 mouse assessed as increase in sphingosine-1-phosphate level in blood at 10 mg/kg, ip administered as single dose and measured at 4 hrs post-treatment by LC-MS/MS analysis relative to control. Type of series: functional. An outline of the steps: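 Male C57BL/6 mice, 8–10 weeks old, given one i.p. injection of 10 mg/kg or vehicle (2% hydroxypropyl-β-cyclodextrin). Whole blood taken from the retro-orbital sinus at 0.5, 1, 2, 4, 6 and 8 h. 10 μL of blood processed for S1P by LC-MS/MS. S1P compared with vehicle-injected controls by unpaired t-test.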

Series [6] relates to Mus musculus. The series can be described thus: In vivo inhibition of SphK2 in C57BL/6 mouse assessed as increase in sphingosine-1-phosphate level in blood at 10 mg/kg, ip administered as single dose and measured upto 6 hrs post-treatment by LC-MS/MS analysis. Type of series: functional, organism-based. The procedure, abridged:
as §2

Series [7] deals with T3, Sphingosine kinase 2 (Mus musculus, UniProt Q9JIA7).
T3 sequence (Q9JIA7 whole entry): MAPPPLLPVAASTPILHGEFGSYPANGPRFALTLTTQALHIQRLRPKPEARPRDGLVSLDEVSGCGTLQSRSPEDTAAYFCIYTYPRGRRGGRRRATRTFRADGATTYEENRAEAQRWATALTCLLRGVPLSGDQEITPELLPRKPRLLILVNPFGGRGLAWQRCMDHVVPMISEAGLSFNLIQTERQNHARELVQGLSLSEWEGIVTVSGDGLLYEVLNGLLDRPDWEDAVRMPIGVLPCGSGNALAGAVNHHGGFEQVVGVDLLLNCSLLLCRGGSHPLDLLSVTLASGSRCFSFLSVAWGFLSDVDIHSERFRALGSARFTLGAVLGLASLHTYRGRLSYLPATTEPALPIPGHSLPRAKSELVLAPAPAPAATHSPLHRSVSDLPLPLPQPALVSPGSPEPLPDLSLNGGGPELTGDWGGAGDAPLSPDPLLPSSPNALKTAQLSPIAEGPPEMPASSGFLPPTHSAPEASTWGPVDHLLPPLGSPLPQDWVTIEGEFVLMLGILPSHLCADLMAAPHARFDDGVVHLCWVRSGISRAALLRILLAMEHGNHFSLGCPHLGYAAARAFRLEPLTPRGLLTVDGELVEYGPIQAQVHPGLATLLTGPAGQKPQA
In words: Inhibition of recombinant mouse SphK2 expressed in baculovirus infected Sf9 insect cells using D-erythro-sphingosine as substrate measured after 30 mins in presence of [gamma32P]-ATP by liquid scintillation counting method.

The next series has as its system Rattus norvegicus. In words: Decrease in sphingosine-1-phosphate level in rat blood at 10 mg/kg relative to control. Type of series: functional.

The term inhibition denotes the share of the control response that was lost under treatment. Take `CCCCCCCCOc1ccc(-c2noc([C@@H]3CCCN3C(=N)N)n2)cc1`: the figures for the inhibition in [1] and in series [2] were 3% and 8%, respectively.
The term pKi denotes −log10 of the Ki, conventionally taken in molar units. With `CC(C)c1cc(-c2noc([C@@H]3CCCN3C(=N)N)n2)ccc1OCc1ccc(C(F)(F)F)cc1.Cl`, the pKi on Sphingosine kinase 2 [3] is 6.72. Besides, in series [1], the inhibition was found to be 67%. In addition, the Activity result with Saccharomyces cerevisiae is recorded as “Toxic”.
In the case of `Cl.N=C(N)N1CCC[C@H]1c1nc(-c2ccc(OCc3ccc(C(F)(F)F)cc3)c(C(F)(F)F)c2)no1`, the Cmax in the series on Mus musculus [4] amounted to 8 µM. The “fold change (FC)” value with Mus musculus [5] stood at 2. Moreover, the inhibition result with Mus musculus [6] is “Active”. The pKi on Sphingosine kinase 2 [3] was 7.05. Also, the inhibition is 65% in [1] and 77% in series [2]. Further, the Activity entry in the series with Saccharomyces cerevisiae is recorded as “Toxic”.
On to `Cc1cc(-c2noc([C@@H]3CCCN3C(=N)N)n2)ccc1OCc1ccc(C(F)(F)F)cc1`, for which the inhibition in series [1] was determined as 3%.
As to `N=C(N)N1CCC[C@H]1c1nc(-c2ccc(OCc3ccc(C(F)(F)F)cc3)cc2)no1`, in [1], the inhibition amounted to 2%.
`N=C(N)N1CCC[C@H]1c1nc(-c2ccc(OCc3ccc(C(F)(F)F)cc3)c(Cl)c2)no1`: the inhibition in series [1] came out at 33%.
In the case of `N=C(N)N1CCC[C@H]1c1nc(-c2ccc(OCc3ccc(C(F)(F)F)cc3)c(F)c2)no1`, in [1], the inhibition turned out to be 23%.
Take `C=CCc1cc(-c2noc([C@@H]3CCCN3C(=N)N)n2)ccc1OCc1ccc(C(F)(F)F)cc1.Cl`: in [1], the inhibition came to 59%. Moreover, the Activity entry in the series on Saccharomyces cerevisiae was “Toxic”.
On to `CCCCCCCCOc1ccc(-c2noc([C@@H]3CCCN3C(=N)N)n2)cc1C(F)(F)F`, for which, at Sphingosine kinase 2 [7], the pKi is 6.40.
With `N=C(N)N1CCC[C@H]1c1nc(-c2ccc(OCc3ccc(C(F)(F)F)cc3)c(-c3ccc(C(F)(F)F)cc3)c2)no1`, the inhibition in series [1] was 12%.
As to `COc1cc(-c2noc([C@@H]3CCCN3C(=N)N)n2)ccc1OCc1ccc(C(F)(F)F)cc1`, the inhibition in series [1] was found to be 15%.
`N=C(N)N1CCC[C@H]1c1nc(-c2ccc(OCc3ccc(C(F)(F)F)cc3)c(-c3ccc(F)cc3)c2)no1`: the inhibition in series [1] was 31%.
As to `CC(C)(C)c1cc(-c2noc([C@@H]3CCCN3C(=N)N)n2)ccc1OCc1ccc(C(F)(F)F)cc1.Cl`, on Sphingosine kinase 2 [3], the pKi is 6.71. In addition, the inhibition in [1] was determined as 66%. In addition, the Activity result with Saccharomyces cerevisiae is given as “Toxic”.
On to `N=C(N)N1CCC[C@H]1c1nc(-c2ccc(OCc3ccc(C(F)(F)F)cc3)c([N+](=O)[O-])c2)no1`, for which the inhibition in series [1] came to 33%.
In the case of `CCc1cc(-c2noc([C@@H]3CCCN3C(=N)N)n2)ccc1OCc1ccc(C(F)(F)F)cc1.Cl`, in [1], the inhibition amounted to 42%. Further, the Activity result in the series on Saccharomyces cerevisiae was “Toxic”.
Regarding `Cc1cc(-c2noc([C@@H]3CCCN3C(=N)N)n2)cc(C)c1OCc1ccc(C(F)(F)F)cc1`, the inhibition in series [1] was 23%.
As for `N=C(N)N1CCC[C@H]1c1nc(-c2ccc(OCc3ccc(C(F)(F)F)cc3)cc2Cl)no1`, the inhibition in series [1] was determined as 40%.
For the molecule `N=C(N)N1CCC[C@H]1c1nc(-c2ccc(OCc3ccc(C(F)(F)F)cc3)c(-c3ccncc3)c2)no1`, the inhibition in [1] was 8%.
Regarding `CCCc1cc(-c2noc([C@@H]3CCCN3C(=N)N)n2)ccc1OCc1ccc(C(F)(F)F)cc1.Cl`, the pKi on Sphingosine kinase 2 [3] was 6.70. Moreover, the inhibition in series [1] turned out to be 60%. The Activity entry in the series on Saccharomyces cerevisiae was “Toxic”.
`N=C(N)N1CCC[C@H]1c1nc(-c2ccc(OCc3ccc(C(F)(F)F)cc3)cc2C(F)(F)F)no1`: the inhibition in [1] was 35%.
Regarding `Cl.N=C(N)N1CCC[C@H]1c1nc(-c2ccc(OCc3ccc(C(F)(F)F)cc3)c(C3CC3)c2)no1`, the pKi on Sphingosine kinase 2 [3] was 6.73. Besides, in [1], the inhibition was found to be 52%. The Activity result in the series on Saccharomyces cerevisiae was “Toxic”.
Usually inhibition in vivo stands for the percentage by which the read-out fell short of the control. Lower therefore signals a response near the control. Turning to `CCCCCCCCc1ccc(-c2noc(C[C@@H]3CCCN3C(=N)N)n2)cc1`, the inhibition in vivo at 10 mg/kg in the series on Rattus norvegicus was determined as 80%.
Regarding `N=C(N)N1CCC[C@H]1c1nc(-c2ccc(OCc3ccc(C(F)(F)F)cc3)c(-c3ccccc3)c2)no1`, in [1], the inhibition was 28%.
For `N=C(N)N1CCC[C@H]1c1nc(-c2ccc(OCc3ccc(C(F)(F)F)cc3)c(Br)c2)no1`, the inhibition in series [1] is 24%.
